TCR-CD3 inh: inhibitors of human TCR-CD3 interaction, primary screen, biochemical, fluorescence, TAMRA-labeled TCR probe | inhibition, % at 9.4 µM | 360,000 tested, 0.37% active | AID 651800, 2012; in the data active = inhibition above about 19%;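 note: recombinant mutant TCR 2C K166C tagged with TAMRA read by polarization; 0% = receptor in buffer alone and 100% = receptor with positive control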
ABHD4 inh: ABHD4 inhibitors, primary screen, biochemical, fluorescence polarization, mouse | purified mABHD4, FP-Rh probe fluorescence polarization | (Lyso)-N-acylphosphatidylethanolamine lipase (Mus musculus), Q8VD66 | AID 720543, 2013 | inhibition, % at 8.92 µM | 370,000 tested, 0.54% active;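 active = inhibition exceeding the mean over every tested compound plus 3 SD, cut at about 30% in these data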;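 note: 0% = plate median of compound wells and 100% = S159A mutant with DMSO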
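Assay system: mABHD4 protein; medium: HEPES pH 7.0, NaCl, Pluronic buffer; dosing: 8.92 µM, single dose; schedule: 45 min + 60 min at 25 °C; signal: FP readout, ex 525 nm / em 598 nm; read-out: normalized percent inhibition of probe labeling; repeats: single replicate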
SIAE primary: human SIAE inhibitors, primary screen, biochemical, fluorescence polarization, FP-Rh probe, 1536-well HTS; Sialate O-acetylesterase (Homo sapiens), Q9HAT2; SIAE FP-Rh probe binding; inhibition, % at 9.66 µM; 370,000 tested, 0.69% active;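 active = inhibition above a cutoff: mean of compounds within the control limits plus 3 SD of those, cut at about 17% in these data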;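 note: 0% = plate median of compound wells and 100% = probe without SIAE protein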
PRMT1 FP inh: PRMT1 methyltransferase inhibitors, primary screen, biochemical, fluorescence polarization; inhibition, % at 2.79 µM; Protein arginine N-methyltransferase 1 (Homo sapiens), Q99873; AID 652257, 2013; 370,000 tested, 1.3% active; recombinant PRMT1, activity-based probe fluorescence polarization;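 active = inhibition above about 21% made by adding two undisclosed values, limit read from the data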
Target sequence (Q99873 whole entry, looked up): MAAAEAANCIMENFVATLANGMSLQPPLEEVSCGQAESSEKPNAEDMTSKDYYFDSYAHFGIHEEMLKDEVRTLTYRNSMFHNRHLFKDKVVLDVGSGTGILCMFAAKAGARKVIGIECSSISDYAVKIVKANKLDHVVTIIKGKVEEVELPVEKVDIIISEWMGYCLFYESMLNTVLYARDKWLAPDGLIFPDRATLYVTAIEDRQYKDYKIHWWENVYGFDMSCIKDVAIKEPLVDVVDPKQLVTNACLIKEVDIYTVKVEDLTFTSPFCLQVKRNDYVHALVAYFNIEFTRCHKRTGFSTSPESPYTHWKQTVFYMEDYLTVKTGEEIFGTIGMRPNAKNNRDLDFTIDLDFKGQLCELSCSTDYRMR
rCAG binder-1: binders of r(CAG) RNA repeats, primary screen, biochemical, fluorescence; r(CAG) RNA repeat, TO-PRO-1 dye displacement fluorescence; inhibition, % at 3 µM; 370,000 tested, 1.3% active;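 active = inhibition above the plate cutoff, the mean of all test compounds on that plate plus 3 SD, cut at about 35% in these data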;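 note: 0% = DMSO alone and 100% = 100 µM mitoxantrone as full dye displacement; higher means more dye released from RNA so lower well fluorescence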
HTRA1 inhibitor: HTRA1 serine protease inhibitors, primary screen, biochemical, fluorescence polarization, HTS | 340,000 tested, 0.5% active | recombinant HTRA1, FP-rhodamine activity-based probe | Q92743 | inhibition, % at 5.96 µM; in the data active = inhibition above about 36%;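 note: 0% = enzyme with DMSO and 100% = wells lacking enzyme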
rCAG binder conf: small molecules binding CAG repeat RNA – biochemical, fluorescence, confirmation; shares compounds with rCAG binder-1; r(CAG) RNA repeat, TO-PRO-1 dye displacement fluorescence; inhibition, % at 3 µM; 4,300 tested, 70% active;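 active = inhibition above a per-plate cutoff, the mean inhibition of sample wells plus 3 SD, cut at about 35% in these data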;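 note: loss of TO-PRO-1 fluorescence as compound displaces dye from 1x1 AA loop RNA; 0% = DMSO only wells and 100% = 100 µM mitoxantrone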
dCAG dye counter: displacement of TO-PRO-1 from CAG DNA duplex, counter-screen for rCAG RNA repeat binder project, biochemical, fluorescence, TO-PRO-1 dye, d(CAG) DNA oligo. 4,300 tested, 94% active. shares compounds with rCAG binder-1. inhibition, % at 3 µM. d(CAG) DNA oligo TO-PRO-1 dye displacement;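 active = inhibition above its plate's cutoff, the mean test-well inhibition plus 3 SD, cut at about 4.8% in these data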;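 note: 0% = DNA dye mix with DMSO and 100% = 100 µM mitoxantrone; hits displace the dye from DNA and so lower well fluorescence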
DNA CAG DR: inhibitors of DNA CAG/GTC TO-PRO-1 complex, dose response, counter-screen for rCAG RNA repeat binder project, biochemical, fluorescence, TO-PRO-1 dye; 250 tested, 20% active; DNA CAG/GTC duplex TO-PRO-1 dye displacement fluorescence; IC50, µM; AID 686960, 2013; shares compounds with rCAG binder-1; in the data active = IC50 below about 10 µM
dCAG DNA bind: TO-PRO-1 dye complex inhibitors on d(CAG) DNA, dose response, counter-screen, biochemical, fluorescence, late stage; shares compounds with rCAG binder-1; 30 tested, 80% active; d(CAG) DNA duplex TO-PRO-1 dye displacement; IC50, µM
rCAG binder-2: molecules binding r(CAG) RNA repeats, late stage dose response, late-stage follow-up, biochemical, fluorescence, dose response, powder samples | shares compounds with rCAG binder-1 | r(CAG) RNA TO-PRO-1 dye displacement | IC50, µM | 30 tested, 100% active | AID 720651, 2013
Active calls of the source: *; i = inactive; x = no result shown. This is a sample that favours compounds with a hit; in the whole collection about 3.5% have one here. Unless noted, the rule behind the calls is not given here.

SMILES	TCR-CD3 inh	ABHD4 inh	SIAE primary	PRMT1 FP inh	rCAG binder-1	HTRA1 inhibitor	rCAG binder conf	dCAG dye counter	others
O=C1CC(c2ccccc2)=NN1c1nc(-c2ccccc2)cs1	5	23	-2	9	65*	-6	31	15*
COc1cc(NC(=O)Nc2ccc(Cl)c(Cl)c2)c(C(=O)O)cc1OC	1	10	8	-1	70*	1	54*	15*
COc1ccc(N(CC(=O)Nc2cc(C)ccc2C)S(=O)(=O)c2c(C)[nH]c(=O)[nH]c2=O)cc1	6	2	-4	-4	14	3	x	x
CN1C(=O)NC(c2ccccc2)C2=C1CN(c1cccc(C(F)(F)F)c1)C2=O (stereo unspecified)	4	-10	-8	-1	49*	-22	3	0
O=C(O)c1ccc2c(c1)S(=O)(=O)c1cc(N3CCN(c4cnccn4)CC3)ccc1C2=O	5	9	-10	-1	35*	-3	46*	14*
CC(C)S(=O)(=O)C1=NSC2=NC(=O)/C(=C\c3ccc(-c4cccc(C(=O)O)c4)o3)C(=N)N21	-8	-24	-72	5	72*	-30	74*	29*	DNA CAG DR=i;dCAG DNA bind=1.3*;rCAG binder-2=0.33*
CCN(Cc1cccs1)c1ncnc2ccc(-c3ccc4c(c3)OCO4)cc12	x	-2	4	2	x	x	x	x
Cc1[nH]c2ccccc2c1/C=N/NC(=O)c1cccc(Br)c1	x	x	x	x	x	2	x	x
CC(NC(=O)Cc1cccs1)c1ccc2c(c1)OCO2 (stereo unspecified)	-6	6	3	5	-3	7	x	x
CC[C@@H](C)[C@H](NC(=O)Cc1c(C)c2c(cc(C)c3c(C)c(C)oc32)oc1=O)C(=O)O	-1	1	1	4	35*	1	32	5.7*
CCc1cc2ccccc2nc1SCC(=O)Nc1cc(OC)c(OC)cc1C(=O)O	6	11	5	0	53*	-5	45*	13*
COc1ccc(C(=O)N2CCC(Oc3cccnc3)CC2)c(OC)c1	x	10	5	4	1	x	x	x
Cc1ccc([C@@H]2CC=C(C(=O)O)[C@H](c3ccccc3F)N2S(=O)(=O)c2ccc(C)cc2)cc1	4	12	2	1	61*	-14	55*	21*
COC(=O)[C@]12C[C@H](CC(=O)NCCc3ccccc3OC)C(=O)N(CCc3ccc(OC)c(OC)c3)C1=C[C@H](C1CCCC1)O[C@@H]2C	x	-12	-4	0	5	x	x	x
CCCC/C=C1/[C@H](CC)N(C)C2=N[C@@H](c3ccccc3)CC(=O)N21	x	0	5	3	x	x	x	x
O=c1[nH]c2ccc(Br)cc2c(-c2ccccc2)c1N1CCOCC1	-2	5	-2	3	2	10	x	x
O=C1CCC[C@H]2C[C@H](NCc3ccccc3F)CC[C@]23CCCN13	x	-3	-2	1	x	x	x	x
O=C(Nc1ccc(F)cc1)Nc1ccccc1NS(=O)(=O)c1cccs1	2	-7	8	-1	19	-5	x	x
CC1(C(=O)NS(=O)(=O)c2ccc(Cl)s2)CCN1C(=O)C1(c2ccccc2)CCCC1 (stereo unspecified)	-4	1	1	-1	49*	x	51*	16*
Cc1ccc(CNC2CCC23CCC(c2ccccc2)CC3)o1 (stereo unspecified)	x	6	-2	-3	x	x	x	x
N#Cc1c(-c2cccs2)nc(SCc2ccc(Cl)cc2)[nH]c1=O	-7	-121	-39	10	87*	-143	88*	68*
Cc1n[nH]c(=O)c2c(NC(=O)CSc3nn(-c4ccc(F)cc4)c(=S)s3)oc(C)c12	2	5	-3	15	40*	-4	28	13*
S=c1[nH]nc(-c2cc(-c3ccccc3)n[nH]2)n1/N=C/c1cccc2ccccc12	x	1	5	17	79*	x	78*	40*
O=C(Nc1cc(S(=O)(=O)Nc2ccccc2Cl)ccc1O)c1cc2c(s1)CCCC2	6	-5	-16	-4	48*	-4	67*	26*
O=C(NCc1ccco1)C1CCCN(S(=O)(=O)c2ccc(F)cc2)C1 (stereo unspecified)	x	0	1	-2	4	x	x	x
CCN(CC)C(=O)CC[C@H]1CC[C@]2(CCCN(Cc3ccccc3)C2)O1	x	3	1	0	-2	x	x	x
O=C1CC(Nc2ccc(N3CCOCC3)cc2)C(=O)N1C1CCCCC1 (stereo unspecified)	6	28	8	7	7	20	x	x
COc1ccccc1-c1ccc(/C=C2/C=C(C)OC2=O)o1	1	18	3	19	24	-7	x	x
Clc1cccc(Cc2c(-c3ccccc3)nc3ccc(Br)cn23)c1	-2	-18	-2	2	46*	x	38*	9.2*
